Measurements reported in publication PMC4893637 (Theranostics, 2016).

What was measured:
[1] = target: Recombinant human PSMA (rhPSMA) (Homo sapiens, UniProt Q04609); test: NAALADase assay; assay type: biochemical
[2] = target: PSMA positive LNCaP cells (Homo sapiens, UniProt Q04609); test: Internalization assay on LNCaP cells; assay type: cell-based; conditions: 30 nM radiolabeled compound, 45 min; 177Lu-labeled, except CIM 99mTc-labeled
Method in brief: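 Poly-L-lysine-coated wells were seeded with 10⁵ LNCaP cells in RPMI (10% FCS, 1% L-glutamine) and held overnight at 37 °C. Cells took up 30 nM radiolabelled test compound in Opti-MEM for 45 min at 37 °C or 4 °C, with 2-PMPA block or DMSO, in triplicate. Surface-bound tracer came off in two 5-min 50 mM glycine pH 2.8 washes and internalized tracer in 0.3 M NaOH lysate. All fractions were gamma-counted against a ligand standard.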

[3] = system: BALB/c nude mouse LNCaP xenograft; test: MicroPET in LNCaP xenograft mouse; assay type: in vivo; conditions: 68Ga-labeled, i.v.
Method in brief: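 Purified 68Ga-labelled test conjugates (50 MBq/nmol) were sterile-filtered and 100 µl injected into the tail vein of BALB/c nude mice bearing LNCaP xenografts under 2% sevoflurane. Two tracers were compared in the same mouse. Blocking used 100-fold excess of unlabelled compound, imaged 2 h post-injection.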

Recombinant human PSMA (rhPSMA), sequence (Q04609 whole entry): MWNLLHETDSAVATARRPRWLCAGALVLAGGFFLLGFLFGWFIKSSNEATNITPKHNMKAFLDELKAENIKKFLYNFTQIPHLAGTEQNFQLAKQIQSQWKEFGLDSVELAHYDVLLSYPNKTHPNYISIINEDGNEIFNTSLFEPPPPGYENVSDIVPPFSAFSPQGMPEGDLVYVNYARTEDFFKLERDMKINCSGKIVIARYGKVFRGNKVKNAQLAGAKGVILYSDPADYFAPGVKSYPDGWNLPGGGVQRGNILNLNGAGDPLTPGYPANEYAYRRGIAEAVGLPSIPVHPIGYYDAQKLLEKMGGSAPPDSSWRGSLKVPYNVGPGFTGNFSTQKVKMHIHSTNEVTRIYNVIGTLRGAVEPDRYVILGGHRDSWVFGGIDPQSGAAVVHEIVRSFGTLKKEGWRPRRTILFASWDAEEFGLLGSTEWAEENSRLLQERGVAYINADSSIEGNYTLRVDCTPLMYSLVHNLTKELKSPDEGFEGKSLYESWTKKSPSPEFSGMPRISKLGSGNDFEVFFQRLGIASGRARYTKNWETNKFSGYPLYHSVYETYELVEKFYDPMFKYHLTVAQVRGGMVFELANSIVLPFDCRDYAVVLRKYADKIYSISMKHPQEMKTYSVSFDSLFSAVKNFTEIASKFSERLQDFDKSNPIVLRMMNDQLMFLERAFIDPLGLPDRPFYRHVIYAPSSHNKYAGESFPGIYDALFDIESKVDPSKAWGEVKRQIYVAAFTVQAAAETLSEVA
PSMA positive LNCaP cells, sequence (Q04609 whole entry): as above

IC50 [1]: 0.8 ± 0.3 nM
Absolute value of compound inside of the cells (amount internalized) [2]: 3.7 ± 4.6%
Time after which the amount in the tumor begins to decrease [3]: approximately 15 min
SMILES: O=C(O)CC[C@H](NC(=O)N[C@@H](CCCCNC(=O)[C@H](Cc1ccc2ccccc2c1)NC(=O)[C@H]1CC[C@H](CNC(=O)CN2CCN(CC(=O)O)CCN(CC(=O)O)CCN(CC(=O)O)CC2)CC1)C(=O)O)C(=O)O [DOTA conjugate]
